# Myeloid diff 2 – induction of myeloid progenitor differentiation, primary screen, cell-based, flow cytometry, MLPCN library; AID 624256, 2012; ER-HoxA9 myeloid progenitors, lysozyme-GFP differentiation; hit rate 1% among 360,000; calls only at 10 µM;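 active means normalized GFP-positive differentiation at or above the plate's own cutoff, the solvent-only control mean plus 3 SD; inconclusive means no clear call, values can overlap the other calls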;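 further: cells exposed to compound for four days before flow analysis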
# Granule exo inh – LAMP-1 surface exposure blockers, TALL-104 cells – cell-based, flow cytometry, MLPCN library, primary screen | TALL-104 LAMP-1 surface exposure; cells stimulated with thapsigargin and PMA | inhibition, % at 10 µM | hit rate 0.66% among 360,000 | AID 651702, 2012;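 active means inhibition above about 55%, limit read from the data; inconclusive means no clear call, values can overlap the other calls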
# DSG3 Ab inh – inhibitors of pemphigus antibody binding to DSG3, primary screen, biochemical, bead-based, flow cytometry, scFv-GFP; Desmoglein-3 (Homo sapiens), P32926; DSG3-coupled beads, scFv-anti-DSG3-GFP binding; stronger effect = lower value; binding (percent of control), % at 10 µM; hit rate 0.48% among 310,000; AID 588358, 2011;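 active means binding more than 3 SD below its plate's average and above zero; inconclusive means below that plate limit but binding exactly zero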
# HNF4A DNA FP – change in binding of human HNF4A to DNA, primary screen, biochemical, fluorescence polarization, FITC-DNA | Hepatocyte nuclear factor 4-alpha (Homo sapiens), P41235 | 1 h | activity change, % at 10 µM | hit rate 0.3% among 360,000 | AID 1224865, 2016; in the data active means activity change above about 30%, passing the limit was not always enough
# Cardio protect – cardioprotection against H2O2-induced cell death, primary screen, uHTS, H9c2 cells, ATPLite luminescence; H9c2 cardiomyocytes, H2O2 injury protection, 2 h; protection from H2O2 cell death, % at 20 µM; hit rate 0.63% among 360,000;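 active means compounds giving at least 50% protection of heart cells from peroxide-induced death in the single-dose screen, raw or plate-pattern-corrected value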
# SENP1 FRET inh – human SENP1 catalytic domain inhibitors, primary screen, biochemical, FRET, uHTS; Sentrin-specific protease 1 (Homo sapiens), Q9P0U3; recombinant SENP1 catalytic domain, CyPet-SUMO1-YPet FRET cleavage; inhibition, % at 10 µM; hit rate 0.21% among 360,000;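 active means inhibition at least 30% at 10 µM, raw YFP signal under a set limit, fluorescence ratio 0.5 to 1.5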
# Target sequence (Q9P0U3 419-644 limits assumed): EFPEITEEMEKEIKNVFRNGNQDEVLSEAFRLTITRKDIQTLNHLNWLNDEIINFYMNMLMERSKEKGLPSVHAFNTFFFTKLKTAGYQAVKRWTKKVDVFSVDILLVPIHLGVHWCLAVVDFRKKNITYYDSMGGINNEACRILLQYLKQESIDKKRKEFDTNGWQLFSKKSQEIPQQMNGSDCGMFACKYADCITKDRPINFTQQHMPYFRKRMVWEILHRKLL
#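 Test system: human SENP1 catalytic domain; medium: Tris pH 8 buffer plus EDTA, NaCl, BME, BSA, NP40, catalase; incubation: 50 min reaction at room temperature; technique: FRET, CFP and YFP emission; controls: no-enzyme low control and enzyme-plus-DMSO high control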
# A number is an active result; - = inactive; ? = inconclusive; . = no result given; + = active, no number. Most compounds without a hit are left out; they make up all but 3% or so of the library.
SMILES,Myeloid diff 2,Granule exo inh,DSG3 Ab inh,HNF4A DNA FP,Cardio protect,SENP1 FRET inh
O=C(NC1CC1)C1CC(=O)N(c2ccccc2)C1 (centres undefined),-,-,.,-,-,-
O=C(Cc1c(F)cccc1Cl)Nc1nccs1,-,-,-,-,-,-
O=c1[nH]c(=O)c2[nH]c(=O)n(-c3ccccc3)c2[nH]1,-,-,-,-,-,-
CC(=O)c1cccc(NS(=O)(=O)c2ccc(-c3cc(C)no3)s2)c1,-,-,-,-,-,-
CC(=O)c1cn(CC(=O)Nc2ccccc2Cl)c2ccccc12,-,-,-,-,-,-
CC1(C(=O)Nc2cccc3ccccc23)CCN1C(=O)C1(c2ccccc2)CCCC1 (centres undefined),-,-,.,-,-,-
COc1ccc(NC(=O)c2ccc3ccccc3c2)cc1,-,-,97,-,-,-
CN(Cc1ccc(F)cc1)C(=O)CNC(=O)c1ccc2c(c1)OCO2,-,-,-,-,-,-
Cc1ccc2c(C)nc(Nc3nc(CSc4nc5ccccc5[nH]4)cc(=O)[nH]3)nc2c1,?,-,-,-,69,-
COc1ccc(C)cc1N(C(=O)c1ccco1)C(C(=O)NC1CCCC1)c1ccc(N2CCOCC2)cc1 (centres undefined),+,-,.,-,-,-
Cc1ccc2nc(SCc3ccccc3)c(C=O)c(=O)n2c1,-,-,53,-,-,-
CC(=O)Nc1ccc(NC(=S)NC(=O)c2ccc(-c3ccccc3)cc2)cc1,-,-,71,-,-,-
O=C(/C=C/c1ccc(Cl)c([N+](=O)[O-])c1)Nc1cccc(NC(=O)c2ccco2)c1,-,-,-,-,88,-
COc1cc(NC(=O)Nc2nc(C(N)C3CCCCC3)cs2)cc(OC)c1OC (centres undefined),-,-,.,-,-,-
COc1ccc2c(c1)C(CC(C)=O)N(c1ccc(-c3cnc(OC)nc3)cc1)C(c1ccsc1)=C2 (centres undefined),-,-,.,-,.,-
NS(=O)(=O)c1cccc(NC(=O)c2cccc(Oc3ccccc3)c2)c1,+,-,-,-,-,-
COc1ccc(NC(=O)CN(C)C(=O)Cc2n[nH]c(=O)c3ccccc23)cc1,-,-,-,-,61,-
Cn1c(=O)c2ccccc2n(Cc2ccccc2F)c1=O,-,-,-,-,-,-
N#Cc1c(SCC(=O)Nc2ccc(C(F)(F)F)cc2)sc2c(O)cc(=O)[nH]c12,-,-,-,-,-,-
O=C(COc1ccc(Cl)cc1)Nc1ccc(N2CCN(C(=O)c3ccco3)CC2)cc1,-,-,71.7,-,-,-
O=C(N/N=C/c1ccco1)c1ccccc1OCc1ccc(Br)cc1,+,-,-,-,-,-
NNC(=O)c1oc2nc(-c3ccccc3)cc(-c3ccccc3)c2c1N,+,-,-,-,-,-
Cc1ccc(C(=O)OCC(=O)Nc2ccc3c(c2)OCCO3)cc1C,-,-,69,-,-,-
COc1ccc(C2CC(c3cccc([N+](=O)[O-])c3)=NN2/C(C)=C/C(C)=O)cc1 (centres undefined),-,-,-,87,-,-
Cn1cc(-c2cccc(Cl)c2)cc(C#N)c1=O,-,-,-,-,-,-
SMILES,Myeloid diff 2,Granule exo inh,DSG3 Ab inh,HNF4A DNA FP,Cardio protect,SENP1 FRET inh
COc1ccc(NS(=O)(=O)c2cc(NC(=O)Cc3n[nH]c(=O)c4ccccc34)ccc2OC)cc1,-,-,-,-,70,-
CCC(OC(=O)c1cccs1)C(=O)NCc1ccc(C)cc1 (centres undefined),-,-,-,-,-,-
N#Cc1ccccc1NC(=O)CSc1n[nH]c(=O)n1C1CC1,-,-,-,-,-,-
Cc1cccn2cc(-c3ccc(NC(=O)Cc4ccccc4)cc3)nc12,-,-,-,40,-,-
COC(=O)C1=C(C)NC(C)=C(C(=O)OCC(C)C)C1c1ccccc1[N+](=O)[O-] (centres undefined),-,68,-,-,-,-
COc1ccncc1-c1csc(C(O)c2ccccc2)n1 (centres undefined),-,-,.,-,-,-
COC(=O)c1oc2ccccc2c1NC(=O)/C=C/C(=O)O,-,-,-,-,-,-
CCOC(=O)c1cccc(NC(=O)CSc2nc3ccccc3c(=O)n2CC)c1,-,-,-,-,-,-
Cc1ccc(C=C2C=C(c3ccccc3)OC2=O)cc1,-,-,-,-,-,-
O=S(=O)(Nc1cccc(F)c1)c1ccc(S(=O)(=O)N2CCOCC2)cc1,-,-,-,-,-,-
NC(=O)CN1C(=O)/C(=c2\sc3nc(=O)c(Cc4ccccc4)nn3c2=O)c2ccccc21,-,-,-,-,-,-
CC(=O)c1ccc(OCC(=O)NC2CCCN(Cc3ccccc3F)C2)cc1 (centres undefined),+,-,-,-,-,-
CCOc1cc(/C=N/NC(=O)c2ccc(O)cc2)ccc1Oc1nc(Cl)ncc1F,-,-,-,-,-,-
CSc1nc2ccc(NC(=O)c3cccs3)cc2s1,-,-,28,-,-,-
COc1ccc(OC)c(Nc2nc3nonc3nc2N2CCCCC2)c1,-,-,-,40,-,-
N#Cc1c(C#N)c(SSc2c(C#N)c(C#N)c(N)n2-c2ccccc2)n(-c2ccccc2)c1N,-,96,-,-,-,-
COc1ccc(CN(C)C(=O)c2ccc(OCC(=O)Nc3cccc(C(F)(F)F)c3)c(OC)c2)cc1,-,-,-,-,-,-
Cn1c(C(=O)N2CCCC2)cc2c(=O)n(C)c3ccccc3c21,-,-,-,-,-,-
CC[n+]1ccc(/C=C/c2ccc(N(C)C)cc2)c2ccccc21,+,-,-,-,-,-
O=C(/C(=C/c1ccncc1)n1ccnc1)c1ccc(Cl)cc1Cl,.,.,-,.,.,.
CC[n+]1ccccc1/C=C/c1ccc(N(C)C)cc1,?,-,-,50,-,87
CCN(CC)c1ccc2cc(S(=O)(=O)c3ccc(C)cc3)c(=O)oc2c1,-,-,.,50,-,-
CC(C)N1CCc2c(sc(NC(=O)c3cc(-c4cccs4)nc4ccccc34)c2C(N)=O)C1,-,76,-,-,-,-
O=C(CCSc1nc2ccccc2s1)N/N=C/c1c(O)ccc2ccccc12,?,-,-,-,53.9,-
